In ChEMBL document CHEMBL2440113, “Synthesis, radiofluorination, and in vivo evaluation of novel fluorinated and iodinated radiotracers for PET imaging and targeted radionuclide therapy of melanoma” (J Med Chem, 2013):

What was measured:
Settings in all cases: in vivo
[1] = Ratio of drug level in tumor to muscle in C57BL/6J mouse harboring mouse B16-Bl6 cells at 8 to 12 MBq, iv after 1 hr by PET analysis; type: ADME, organism-based
Summary of the method: (§1)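 Static whole-body PET at 1 h after tail-vein injection of [18F]tracer (9-12 MBq/0.15 mL) in C57BL/6J mice carrying subcutaneous B16Bl6 shoulder tumours (3x10⁵ cells), imaged day 10 or 14. Mice under ketamine/xylazine ip. 25 min acquisition, OSEM reconstruction. ROI % ID/g = counts/g/min ÷ injected dose; ratios = tumour % ID/g ÷ organ % ID/g. n=2-8; mean ± SD.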

[2] = Ratio of drug level in tumor to bone in C57BL/6J mouse harboring mouse B16-Bl6 cells at 8 to 12 MBq, iv after 1 hr by PET analysis; type: ADME, organism-based; summary of the method: as §1
Muscle tissue = assay: Biodistribution in muscle of C57BL/6J mouse harboring mouse B16-Bl6 cells at 8 to 12 MBq, iv after 1 hr by PET analysis; type: ADME, organism-based
Summary of the method: (§2)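 C57BL/6J mice were inoculated s.c. on the right shoulder with 3x10⁵ B16Bl6 cells in PBS under isoflurane, and imaged at day 10 or 14 (tumor volume 431.8 ± 154.3 mm³). The ¹⁸F tracer was given i.v. via tail vein, 8-12 MBq (methods: 9-12 MBq/0.15 mL). Under ketamine/xylazine i.p., a 25-min whole-body static PET scan ran at 1 h. ROI %ID/g = counts/g/min ÷ injected dose. n=2-8; mean ± SD.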

Mus musculus [3] = assay: Biodistribution in tumor of C57BL/6J mouse harboring mouse B16-Bl6 cells at 8 to 12 MBq, iv after 1 hr by PET analysis; type: ADME, organism-based, Neoplasm; summary of the method: as §1
Bone = assay: Biodistribution in bone of C57BL/6J mouse harboring mouse B16-Bl6 cells at 8 to 12 MBq, iv after 1 hr by PET analysis; type: ADME, organism-based, Bone element; summary of the method: as §2
Mus musculus [4] = assay: Biodistribution in eye of C57BL/6J mouse harboring mouse B16-Bl6 cells at 8 to 12 MBq, iv after 1 hr by PET analysis; type: ADME, organism-based; summary of the method: as §2

Ratio [1] | Ratio [2] | Drug uptake (Muscle tissue) | Drug uptake (Mus musculus [3]) | Drug uptake (Bone) | Drug uptake (Mus musculus [4]) | Structure (SMILES)
5.07 | 1.46 | 0.82 % ID/g | 4.16 % ID/g | 2.77 % ID/g | 2.7 % ID/g | CCN(CC#CC[18F])CCNC(=O)c1cnc2cc(I)ccc2n1
8.27 | 1.99 | 0.83 % ID/g | 6.74 % ID/g | 3.39 % ID/g | 9.49 % ID/g | CCN(C/C=C/C[18F])CCNC(=O)c1cnc2cc(I)ccc2n1
1.95 | 1.31 | 1.02 % ID/g | 2.02 % ID/g | 1.31 % ID/g | 1.4 % ID/g | CCN(CC[18F])CCNC(=O)c1cnc2cc(I)ccc2n1
11.86 | 1.5 | 0.9 % ID/g | 10.56 % ID/g | 7.05 % ID/g | 10.46 % ID/g | CCN(CCC[18F])CCNC(=O)c1cnc2cc(I)ccc2n1
